Assay results: ChEMBL document CHEMBL1151742, “Design, synthesis, and characterization of high-affinity, systemically-active galanin analogues with potent anticonvulsant activities” (J Med Chem, 2008)
Counter-ions that a name gives are not always drawn. Active and inactive are the calls of the source. No cut-off for these calls is given here. Square brackets hold non-standard residues; d marks the D form. Peptide text beside a SMILES is read from it. * marks the point of attachment. Fmoc = O=C(OCC1c2ccccc2-c2ccccc21)*; Palmitoyl = CCCCCCCCCCCCCCCC(=O)*; Cha = N[C@@H](CC1CCCCC1)C(=O)O; AMC = Cc1cc(=O)oc2cc(N*)ccc12; Sar = CNCC(=O)O

Legend:
[1] = Metabolic stability in rat serum assessed as half life at pH 7.5; format: ADME, cell-free
How it was run: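 Peptide (final 20 µM) was incubated in 25% rat serum with 0.1 M Tris-HCl pH 7.5 at 37 °C, serum pre-warmed 10 min. Aliquots taken up to 8 h were quenched with 15% TCA in 40% isopropanol, held 15 min at -20 °C and centrifuged. Intact peptide was measured by reversed-phase HPLC peak area, and half-life was calculated from the disappearance.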

Galanin receptor type 1 = target: T1, Galanin receptor type 1 (Homo sapiens, UniProt P47211); assay: Displacement of europium-labeled galanin from human GalR1 expressed in HEK293 EBNA cells; format: cell-based
T1 sequence (P47211 whole entry): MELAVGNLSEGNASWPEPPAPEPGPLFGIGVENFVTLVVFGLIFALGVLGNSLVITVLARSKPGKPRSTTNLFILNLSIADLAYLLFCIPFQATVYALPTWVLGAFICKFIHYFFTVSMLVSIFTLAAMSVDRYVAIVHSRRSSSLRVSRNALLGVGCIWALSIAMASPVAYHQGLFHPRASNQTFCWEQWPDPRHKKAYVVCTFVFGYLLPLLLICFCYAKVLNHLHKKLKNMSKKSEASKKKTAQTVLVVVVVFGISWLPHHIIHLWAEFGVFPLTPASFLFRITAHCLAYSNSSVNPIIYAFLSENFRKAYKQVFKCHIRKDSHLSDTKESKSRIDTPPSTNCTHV

Galanin receptor type 2 [2] = target: T2, Galanin receptor type 2 (Homo sapiens, UniProt O43603); assay: Displacement of europium-labeled galanin from human GalR2 expressed in CHO-K1 cells; format: cell-based
T2 sequence (O43603 whole entry): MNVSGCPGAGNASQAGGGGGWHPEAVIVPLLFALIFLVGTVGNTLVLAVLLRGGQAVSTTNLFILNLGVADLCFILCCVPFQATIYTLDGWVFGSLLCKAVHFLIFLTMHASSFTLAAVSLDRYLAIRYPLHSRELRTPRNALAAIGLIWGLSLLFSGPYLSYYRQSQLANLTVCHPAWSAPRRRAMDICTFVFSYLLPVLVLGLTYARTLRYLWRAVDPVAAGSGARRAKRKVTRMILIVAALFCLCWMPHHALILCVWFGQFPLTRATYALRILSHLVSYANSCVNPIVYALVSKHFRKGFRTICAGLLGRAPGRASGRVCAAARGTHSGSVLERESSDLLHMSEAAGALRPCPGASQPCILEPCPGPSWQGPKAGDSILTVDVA

Mus musculus [3] = assay: Anticonvulsant activity in CF1 mouse assessed as inhibition of 6 Hz corneal stimulation-induced limbic seizures at 4 mg/kg, ip administered 15 mins before 6 Hz corneal stimulation; format: functional, organism-based; design: dose 4 mg/kg; conditions: Limbic system
How it was run: (§1)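 Each analogue given ip at 4 mg/kg to five groups of CF-1 mice (n = 4 per group), one group per time point. Seizure challenge was 6 Hz corneal stimulation (32 mA for 3 s, corneal electrodes) at 15, 30, 60, 120 or 240 min after dosing. A mouse without a limbic seizure (jaw chomping, vibrissae twitching, forelimb clonus, Straub tail) was counted as protected.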

Mus musculus [4] = assay: Anticonvulsant activity in CF1 mouse assessed as inhibition of 6 Hz corneal stimulation-induced limbic seizures at 4 mg/kg, ip administered 120 mins before 6 Hz corneal stimulation; format: functional, organism-based; design: dose 4 mg/kg; conditions: Limbic system; how it was run: as §1
Mus musculus [5] = assay: Anticonvulsant activity in CF1 mouse assessed as inhibition of 6 Hz corneal stimulation-induced limbic seizures at 4 mg/kg, ip administered 60 mins before 6 Hz corneal stimulation; format: functional, organism-based; design: dose 4 mg/kg; conditions: Limbic system; how it was run: as §1
Mus musculus [6] = assay: Anticonvulsant activity in CF1 mouse assessed as inhibition of 6 Hz corneal stimulation-induced limbic seizures at 4 mg/kg, ip administered 240 mins before 6 Hz corneal stimulation; format: functional, organism-based; design: dose 4 mg/kg; conditions: Limbic system; how it was run: as §1
Galanin receptor type 2 [7] = target: T2, Galanin receptor type 2; assay: Binding affinity to human GalR2

Row | SMILES | half-life [1] [h] | Ki (Galanin receptor type 1) [nM] | Ki (Galanin receptor type 2 [2]) [nM] | Activity (Mus musculus [3]) | Activity (Mus musculus [4]) | Activity (Mus musculus [5]) | Activity (Mus musculus [6]) | Kd (Galanin receptor type 2 [7]) [nM]
1 | CCCCCCCCCCCCCCCC(=O)NCCCC[C@H](NC(=O)[C@@H](CCCCN)NC(=O)[C@@H](CCCCN)NC(=O)[C@@H]1CCCN1C(=O)CNC(=O)[C@H](CC(C)C)NC(=O)[C@H](CC(C)C)NC(=O)[C@H](Cc1ccc(O)cc1)NC(=O)CNC(=O)[C@H](C)NC(=O)[C@H](CO)NC(=O)[C@H](CC(N)=O)NC(=O)[C@H](CC(C)C)NC(=O)[C@@H](NC(=O)[C@H](Cc1c[nH]c2ccccc12)NC(=O)CNC)[C@@H](C)O)C(=O)N[C@H](CCCCN)C(N)=O | > 10 | 0.9 | – | – | – | – | – | –
2 | CCCCCCCCCCCCCCCC(=O)NCCCC[C@H](NC(=O)[C@H](CCCCN)NC(=O)[C@H](CCCCN)NC(=O)[C@@H]1CCCN1C(=O)CNC(=O)[C@H](CC(C)C)NC(=O)[C@H](CC(C)C)NC(=O)[C@H](Cc1ccc(O)cc1)NC(=O)CNC(=O)[C@H](C)NC(=O)[C@H](CO)NC(=O)[C@H](CC(N)=O)NC(=O)[C@H](CC(C)C)NC(=O)[C@@H](NC(=O)[C@H](Cc1c[nH]c2ccccc12)NC(=O)CCCCCN)[C@@H](C)O)C(=O)N[C@@H](CCCCN)C(N)=O | > 10 | 21.5 | 51 | Active | – | – | – | –
3 | CCCCCCCCCCCCCCCC(=O)NCCCC[C@H](NC(=O)[C@H](CCCCN)NC(=O)[C@H](CCCCN)NC(=O)[C@H](CCCCN)NC(=O)[C@H](CCCCN)NC(=O)[C@H](CC(C)C)NC(=O)[C@H](CC(C)C)NC(=O)[C@H](Cc1ccc(O)cc1)NC(=O)CNC(=O)[C@H](C)NC(=O)[C@H](CO)NC(=O)[C@H](CC(N)=O)NC(=O)[C@H](CC(C)C)NC(=O)[C@@H](NC(=O)[C@H](Cc1c[nH]c2ccccc12)NC(=O)CNC)[C@@H](C)O)C(=O)N[C@@H](CCCCN)C(N)=O (H-[Sar]WTLNSAGYLLKKKKK(Palmitoyl)K-NH2) | 8.7 | 41.5 | 215 | – | Active | – | – | –
4 | CCCCCCCCCCCCCCCC(=O)NCCCC[C@H](NC(=O)[C@H](CCCCN)NC(=O)[C@@H]1CCCN1C(=O)CNC(=O)[C@H](CC(C)C)NC(=O)[C@H](CC(C)C)NC(=O)[C@H](Cc1ccc(O)cc1)NC(=O)CNC(=O)[C@H](C)NC(=O)[C@H](CO)NC(=O)[C@H](CC(N)=O)NC(=O)[C@H](CC(C)C)NC(=O)[C@@H](NC(=O)[C@H](Cc1c[nH]c2ccccc12)NC(=O)CNC)[C@@H](C)O)C(=O)N[C@@H](CCCCN)C(=O)N[C@@H](CCCCN)C(N)=O | 8.6 | 6 | 28 | – | inactive | inactive | inactive | –
5 | Cc1cc(=O)oc2cc(NC(=O)[C@@H](CCCCN)NC(=O)[C@H](CC3CCCCC3)NC(=O)OCC3c4ccccc4-c4ccccc43)ccc12 [GALNON] (Fmoc-[Cha]-[dK]-{AMC}) | – | – | – | – | – | – | – | 24000
6 | COC(=O)[C@H](CCCCN)NC(=O)[C@]1(C)NC(=O)c2nc(oc2C)[C@](C)(C(=O)NC2c3ccccc3-c3ccccc32)NC(=O)c2nc(oc2C)[C@](C)(C(=O)NCC2CCCCC2)NC(=O)c2nc1oc2C [GALMIC TFA] | – | – | – | – | – | – | – | > 100000
7 | CCCCCCCCCCCCCCCC(=O)NCCCC[C@H](NC(=O)[C@H](CCCCN)NC(=O)[C@H](CCCCN)NC(=O)CNC(=O)[C@H](CC(C)C)NC(=O)[C@H](CC(C)C)NC(=O)[C@H](Cc1ccc(O)cc1)NC(=O)CNC(=O)[C@H](C)NC(=O)[C@H](CO)NC(=O)[C@H](CC(N)=O)NC(=O)[C@H](CC(C)C)NC(=O)[C@@H](NC(=O)[C@H](Cc1c[nH]c2ccccc12)NC(=O)CNC)[C@@H](C)O)C(=O)N[C@@H](CCCCN)C(N)=O | 5.6 | 25.5 | 75 | – | inactive | – | inactive | –
8 | CCCCCCCCCCCCCCCC(=O)NCCCC[C@H](NC(=O)[C@H](CCCNC(=N)N)NC(=O)[C@H](CCCNC(=N)N)NC(=O)[C@@H]1CCCN1C(=O)CNC(=O)[C@H](CC(C)C)NC(=O)[C@H](CC(C)C)NC(=O)[C@H](Cc1ccc(O)cc1)NC(=O)CNC(=O)[C@H](C)NC(=O)[C@H](CO)NC(=O)[C@H](CC(N)=O)NC(=O)[C@H](CC(C)C)NC(=O)[C@@H](NC(=O)[C@H](Cc1c[nH]c2ccccc12)NC(=O)CNC)[C@@H](C)O)C(=O)N[C@@H](CCCNC(=N)N)C(N)=O | – | – | – | – | – | Active | inactive | –
9 | CCCCCCCCCCCCCCCC(=O)NCCCC[C@H](NC(=O)[C@H](CCCN=C(N)N)NC(=O)[C@H](CCCN=C(N)N)NC(=O)[C@@H]1CCCN1C(=O)CNC(=O)[C@H](CC(C)C)NC(=O)[C@H](CC(C)C)NC(=O)[C@H](Cc1ccc(O)cc1)NC(=O)CNC(=O)[C@H](C)NC(=O)[C@H](CO)NC(=O)[C@H](CC(N)=O)NC(=O)[C@H](CC(C)C)NC(=O)[C@@H](NC(=O)[C@H](Cc1c[nH]c2ccccc12)NC(=O)CNC)[C@@H](C)O)C(=O)N[C@@H](CCCN=C(N)N)C(N)=O | 4.8 | 3.3 | 65.5 | – | – | – | – | –
10 | CCCCCCCCCCCCCCCC(=O)NCCCC[C@H](NC(=O)[C@H](CCCCN)NC(=O)[C@H](CCCCN)NC(=O)[C@H](CCCCN)NC(=O)[C@@H]1CCCN1C(=O)CNC(=O)[C@H](CC(C)C)NC(=O)[C@H](CC(C)C)NC(=O)[C@H](Cc1ccc(O)cc1)NC(=O)CNC(=O)[C@H](C)NC(=O)[C@H](CO)NC(=O)[C@H](CC(N)=O)NC(=O)[C@H](CC(C)C)NC(=O)[C@@H](NC(=O)[C@H](Cc1c[nH]c2ccccc12)NC(=O)CNC)[C@@H](C)O)C(N)=O | > 10 | 1.9 | 22 | – | inactive | – | inactive | –
11 | CCCCCCCCCCCCCCCC(=O)NCCCC[C@H](NC(=O)[C@H](CCCCN)NC(=O)[C@H](CCCCN)NC(=O)[C@@H]1CCCN1C(=O)CNC(=O)[C@H](CC(C)C)NC(=O)[C@H](CC(C)C)NC(=O)[C@H](Cc1ccc(O)cc1)NC(=O)CNC(=O)[C@H](C)NC(=O)[C@H](CO)NC(=O)[C@H](CC(N)=O)NC(=O)[C@H](CC(C)C)NC(=O)[C@@H](NC(=O)[C@H](Cc1c[nH]c2ccccc12)NC(=O)CN)[C@@H](C)O)C(=O)N[C@@H](CCCCN)C(N)=O | > 10 | 5.3 | 22.5 | – | inactive | – | inactive | –
12 | CC(C)C[C@H](NC(=O)[C@H](CC(C)C)NC(=O)[C@H](Cc1ccc(O)cc1)NC(=O)CNC(=O)[C@H](C)NC(=O)[C@H](CO)NC(=O)[C@H](CC(N)=O)NC(=O)[C@H](CC(C)C)NC(=O)[C@@H](NC(=O)[C@@H](N)Cc1c[nH]c2ccccc12)[C@@H](C)O)C(=O)O | – | – | – | – | – | – | – | 1.8
13 | CCCCCCCCCCCCCCCC(=O)NCCCC[C@@H](NC(=O)[C@H](CCCCN)NC(=O)[C@@H](CCCCN)NC(=O)[C@H]1CCCN1C(=O)CNC(=O)[C@H](CC(C)C)NC(=O)[C@H](CC(C)C)NC(=O)[C@H](Cc1ccc(O)cc1)NC(=O)CNC(=O)[C@H](C)NC(=O)[C@H](CO)NC(=O)[C@H](CC(N)=O)NC(=O)[C@H](CC(C)C)NC(=O)[C@@H](NC(=O)[C@H](Cc1c[nH]c2ccccc12)NC(=O)CNC)[C@@H](C)O)C(=O)N[C@@H](CCCCN)C(N)=O | – | – | – | – | – | Active | – | –
14 | CCCCCCCCCCCCCCCC(=O)NCCCC[C@H](NC(=O)[C@H](CCCCN)NC(=O)[C@H](CCCCN)NC(=O)[C@@H]1CCCN1C(=O)CNC(=O)[C@H](CC(C)C)NC(=O)[C@H](CC(C)C)NC(=O)[C@H](Cc1ccc(O)cc1)NC(=O)CNC(=O)[C@H](C)NC(=O)[C@H](CO)NC(=O)[C@H](CC(N)=O)NC(=O)[C@H](CC(C)C)NC(=O)[C@@H](NC(=O)[C@@H](N)Cc1c[nH]c2ccccc12)[C@@H](C)O)C(=O)N[C@@H](CCCCN)C(N)=O (H-WTLNSAGYLLGPKKK(Palmitoyl)K-NH2) | > 10 | 387 | 48 | – | – | – | inactive | –
